# Laboratory results as given in article PMC10975593 (ACS Omega, 2024).
# Where two headings read alike, the source gives them in different places.
# Tests used:
# PI3Kγ enzyme = PI3Kγ enzyme (Homo sapiens, UniProt P48736); assay: Adapta universal kinase assay, anti-PI3Kγ activity; assay type: biochemical
# In short: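 Adapta ADP-detection TR-FRET immunoassay with test compound at 100 μM. The kinase reaction runs 60 min. It is then stopped by a detection solution of EDTA, europium-labelled anti-ADP antibody and Alexa Fluor 647-labelled ADP tracer. ADP formed displaces the tracer and lowers the TR-FRET signal. ADP formation is calculated from the emission ratio.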
# Escherichia coli = assay: Disc diffusion antimicrobial test; assay type: cell-based; details: Escherichia coli, 24 h, read-out: zone of inhibition (diameter of inhibition)
# In short: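 Disc diffusion on nutrient agar, test compound at 100 μg/mL with DMSO as solvent. Plates incubated at 37 °C for 24 h after inoculation, then zone of inhibition measured and compared with standards. Controls were DMSO, amoxicillin, ciprofloxacin and tetracycline.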
# MDA-MB-231/ATCC = assay: NCI 60-cell line screen; assay type: cell-based, human
# SF-539 = assay: NCI 60-cell line screen; assay type: cell-based, human
# In short: (§1)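 Test compounds were submitted to the National Cancer Institute and run under NCI's standard 60-cell-line protocols. Read-outs were taken from percent-growth versus log-concentration curves.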
# SNB-19 = assay: NCI 60-cell line screen; assay type: cell-based, human
# In short: as §1
# SNB-75 = assay: NCI 60-cell line screen; assay type: cell-based, human
# In short: as §1
# HCT-116 = assay: NCI 60-cell line screen; assay type: cell-based, human
# CCRF-CEM = assay: NCI 60-cell line screen; assay type: cell-based, human
# K-562 = assay: NCI 60-cell line screen; assay type: cell-based, human
# MDA-MB-435 = assay: NCI 60-cell line screen; assay type: cell-based, human
# SK-MEL-2 = assay: NCI 60-cell line screen; assay type: cell-based, human
# In short: as §1
# SK-MEL-5 = assay: NCI 60-cell line screen; assay type: cell-based, human
# In short: as §1
# UACC-62 = assay: NCI 60-cell line screen; assay type: cell-based, human
# In short: as §1
# A549/ATCC = assay: NCI 60-cell line screen; assay type: cell-based, human
# HOP-62 = assay: NCI 60-cell line screen; assay type: cell-based, human
# NCI-H23 = assay: NCI 60-cell line screen; assay type: cell-based, human
# NCI-H322M = assay: NCI 60-cell line screen; assay type: cell-based, human
# NCI-H460 = assay: NCI 60-cell line screen; assay type: cell-based, human
# NCI-H522 = assay: NCI 60-cell line screen; assay type: cell-based, human
# NCI/ADR-RES = assay: NCI 60-cell line screen; assay type: cell-based, human
# PC-3 = assay: NCI 60-cell line screen; assay type: cell-based, human
# In short: as §1
# SN12C = assay: NCI 60-cell line screen; assay type: cell-based, human
# In short: as §1
# UO-31 = assay: NCI 60-cell line screen; assay type: cell-based, human
# In short: as §1
# HL-60(TB) = assay: cells; details: Homo sapiens
# PI3Kγ enzyme, sequence (P48736 whole entry): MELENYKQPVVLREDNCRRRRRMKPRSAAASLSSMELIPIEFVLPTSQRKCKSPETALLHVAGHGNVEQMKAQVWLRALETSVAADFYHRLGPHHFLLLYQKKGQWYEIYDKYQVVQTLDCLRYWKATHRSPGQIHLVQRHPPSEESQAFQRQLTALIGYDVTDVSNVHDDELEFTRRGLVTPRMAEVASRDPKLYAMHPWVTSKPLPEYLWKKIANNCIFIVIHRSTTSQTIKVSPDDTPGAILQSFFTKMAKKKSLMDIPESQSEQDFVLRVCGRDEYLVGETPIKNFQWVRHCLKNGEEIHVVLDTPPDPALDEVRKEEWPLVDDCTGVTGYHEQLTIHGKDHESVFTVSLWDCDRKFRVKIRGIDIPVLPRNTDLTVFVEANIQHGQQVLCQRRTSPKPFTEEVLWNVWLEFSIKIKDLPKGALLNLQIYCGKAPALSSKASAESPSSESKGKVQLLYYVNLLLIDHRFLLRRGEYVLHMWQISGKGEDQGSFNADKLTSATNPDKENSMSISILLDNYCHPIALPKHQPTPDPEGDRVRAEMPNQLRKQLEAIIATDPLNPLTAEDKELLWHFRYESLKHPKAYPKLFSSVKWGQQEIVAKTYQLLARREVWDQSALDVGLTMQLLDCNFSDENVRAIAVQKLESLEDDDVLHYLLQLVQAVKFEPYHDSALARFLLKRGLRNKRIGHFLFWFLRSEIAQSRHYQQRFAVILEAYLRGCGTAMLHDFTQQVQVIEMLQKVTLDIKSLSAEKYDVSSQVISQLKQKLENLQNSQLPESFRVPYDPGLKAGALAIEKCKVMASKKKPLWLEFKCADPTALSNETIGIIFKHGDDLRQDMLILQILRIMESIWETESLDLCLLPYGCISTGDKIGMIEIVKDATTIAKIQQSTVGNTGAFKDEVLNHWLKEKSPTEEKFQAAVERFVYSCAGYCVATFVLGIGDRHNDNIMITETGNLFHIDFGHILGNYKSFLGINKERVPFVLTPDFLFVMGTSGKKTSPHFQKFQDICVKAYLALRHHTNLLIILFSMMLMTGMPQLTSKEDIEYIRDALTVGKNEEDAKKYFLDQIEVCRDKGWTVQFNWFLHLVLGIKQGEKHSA
structure (smiles),measurement,setting,value
"O=C(CNc1ccc([N+](=O)[O-])cc1)Nc1nc2ccccc2s1 [OMS5, N-(1,3-benzothiazol-2-yl)-2-(4-nitroanilino)acetamide]",inhibition at 100 µM,PI3Kγ enzyme; read-out: % of inhibition (mean) against PI3Kγ enzyme,0%
same,inhibition at 100 µM,"PI3Kγ enzyme; read-out: % of inhibition against PI3Kγ enzyme, point 1",0%
same,inhibition at 100 µM,"PI3Kγ enzyme; read-out: % of inhibition against PI3Kγ enzyme, point 2",0%
same,zone of inhibition at 100 µg/mL,Escherichia coli,0 mm
same,GI50,"MDA-MB-231/ATCC; Homo sapiens, MDA-MB-231",1000 nM
same,IC50,"MDA-MB-231/ATCC; Homo sapiens, MDA-MB-231",2300 nM
same,CC50,"MDA-MB-231/ATCC; Homo sapiens, MDA-MB-231, read-out: LC50",8.3 µM
same,TGI,"MDA-MB-231/ATCC; MDA-MB-231/ATCC, breast cancer",2.9 µM
same,GI50,"SF-539; Homo sapiens, SF-539",500 nM
same,IC50,"SF-539; Homo sapiens, SF-539",1400 nM
same,CC50,"SF-539; Homo sapiens, SF-539, read-out: LC50",6.5 µM
same,TGI,"SF-539; SF-539, CNS cancer",2.1 µM
same,GI50,"SNB-19; Homo sapiens, SNB-19",1000 nM
same,IC50,"SNB-19; Homo sapiens, SNB-19",2600 nM
same,CC50,"SNB-19; Homo sapiens, SNB-19, read-out: LC50",95.5 µM
same,TGI,"SNB-19; SNB-19, CNS cancer",10 µM
same,GI50,"SNB-75; Homo sapiens, SNB-75",1400 nM
same,IC50,"SNB-75; Homo sapiens, SNB-75",3000 nM
same,CC50,"SNB-75; Homo sapiens, SNB-75, read-out: LC50",5.9 µM
same,TGI,"SNB-75; SNB-75, CNS cancer",2.9 µM
same,TGI,"HCT-116; HCT-116, colon cancer",11 µM
same,GI50,"HCT-116; Homo sapiens, HCT-116",400 nM
same,IC50,"HCT-116; Homo sapiens, HCT-116",400 nM
same,CC50,"HCT-116; Homo sapiens, HCT-116, read-out: LC50",45.7 µM
same,GI50,CCRF-CEM; Homo sapiens,900 nM
same,IC50,CCRF-CEM; Homo sapiens,2300 nM
same,CC50,"CCRF-CEM; Homo sapiens, read-out: LC50",> 100 µM
same,TGI,CCRF-CEM; leukemia,50 µM
same,GI50,"K-562; Homo sapiens, K562",500 nM
same,IC50,"K-562; Homo sapiens, K562",600 nM
same,CC50,"K-562; Homo sapiens, K562, read-out: LC50",> 100 µM
same,TGI,"K-562; K-562, leukemia",100 µM
same,GI50,"MDA-MB-435; Homo sapiens, MDA-MB-435",700 nM
same,IC50,"MDA-MB-435; Homo sapiens, MDA-MB-435",1300 nM
same,CC50,"MDA-MB-435; Homo sapiens, MDA-MB-435, read-out: LC50",4.8 µM
same,TGI,"MDA-MB-435; MDA-MB-435, melanoma",2 µM
same,GI50,"SK-MEL-2; Homo sapiens, SK-MEL-2",1300 nM
same,IC50,"SK-MEL-2; Homo sapiens, SK-MEL-2",3000 nM
same,CC50,"SK-MEL-2; Homo sapiens, SK-MEL-2, read-out: LC50",6.3 µM
same,TGI,"SK-MEL-2; SK-MEL-2, melanoma",2.8 µM
same,GI50,"SK-MEL-5; Homo sapiens, SK-MEL-5",1600 nM
same,IC50,"SK-MEL-5; Homo sapiens, SK-MEL-5",2900 nM
same,CC50,"SK-MEL-5; Homo sapiens, SK-MEL-5, read-out: LC50",5.5 µM
same,TGI,"SK-MEL-5; SK-MEL-5, melanoma",3 µM
same,GI50,"UACC-62; Homo sapiens, UACC-62",1100 nM
same,IC50,"UACC-62; Homo sapiens, UACC-62",2000 nM
same,CC50,"UACC-62; Homo sapiens, UACC-62, read-out: LC50",5.5 µM
same,TGI,"UACC-62; UACC-62, melanoma",2.5 µM
same,TGI,"A549/ATCC; A549/ATCC, non-small cell lung cancer",28 µM
same,GI50,"A549/ATCC; Homo sapiens, A549",800 nM
same,IC50,"A549/ATCC; Homo sapiens, A549",1500 nM
same,CC50,"A549/ATCC; Homo sapiens, A549, read-out: LC50",> 100 µM
same,TGI,"HOP-62; HOP-62, non-small cell lung cancer",4.9 µM
same,GI50,"HOP-62; Homo sapiens, HOP-62",1200 nM
same,IC50,"HOP-62; Homo sapiens, HOP-62",3000 nM
same,CC50,"HOP-62; Homo sapiens, HOP-62, read-out: LC50",25.1 µM
same,GI50,"NCI-H23; Homo sapiens, NCI-H23",1000 nM
same,IC50,"NCI-H23; Homo sapiens, NCI-H23",2100 nM
same,CC50,"NCI-H23; Homo sapiens, NCI-H23, read-out: LC50",7.8 µM
same,TGI,"NCI-H23; NCI-H23, non-small cell lung cancer",2.8 µM
same,GI50,NCI-H322M; Homo sapiens,1100 nM
same,IC50,NCI-H322M; Homo sapiens,2500 nM
same,CC50,"NCI-H322M; Homo sapiens, read-out: LC50",28.8 µM
same,TGI,NCI-H322M; non-small cell lung cancer,4.1 µM
same,GI50,"NCI-H460; Homo sapiens, NCI-H460",400 nM
same,IC50,"NCI-H460; Homo sapiens, NCI-H460",500 nM
same,CC50,"NCI-H460; Homo sapiens, NCI-H460, read-out: LC50",39.8 µM
same,TGI,"NCI-H460; NCI-H460, non-small cell lung cancer",3.3 µM
same,GI50,"NCI-H522; Homo sapiens, NCI-H522",700 nM
same,IC50,"NCI-H522; Homo sapiens, NCI-H522",2100 nM
same,CC50,"NCI-H522; Homo sapiens, NCI-H522, read-out: LC50",6.3 µM
same,TGI,"NCI-H522; NCI-H522, non-small cell lung cancer",2.3 µM
same,GI50,NCI/ADR-RES; Homo sapiens,600 nM
same,IC50,NCI/ADR-RES; Homo sapiens,1300 nM
same,CC50,"NCI/ADR-RES; Homo sapiens, read-out: LC50",53.7 µM
same,TGI,NCI/ADR-RES; ovarian cancer,4.6 µM
same,GI50,"PC-3; Homo sapiens, PC-3",1600 nM
same,IC50,"PC-3; Homo sapiens, PC-3",2800 nM
same,CC50,"PC-3; Homo sapiens, PC-3, read-out: LC50",> 100 µM
same,TGI,"PC-3; PC-3, prostate cancer",45 µM
same,GI50,SN12C; Homo sapiens,600 nM
same,IC50,SN12C; Homo sapiens,1500 nM
same,CC50,"SN12C; Homo sapiens, read-out: LC50",57.5 µM
same,TGI,SN12C; renal cancer,4.9 µM
same,GI50,"UO-31; Homo sapiens, UO-31",500 nM
same,IC50,"UO-31; Homo sapiens, UO-31",1300 nM
same,CC50,"UO-31; Homo sapiens, UO-31, read-out: LC50",26.9 µM
same,TGI,"UO-31; UO-31, renal cancer",3.8 µM
same,GI50,HL-60(TB); HL-60,800 nM
same,IC50,HL-60(TB); HL-60,2500 nM
same,CC50,"HL-60(TB); HL-60, read-out: LC50",> 100 µM
